# Laboratory results taken from publication PMC4347663 (Journal of medicinal chemistry, 2013).
# Where a name gives a salt, the structure may show the parent alone.
# Key:
# [1] = system: IL-6; test: LPS-stimulated IL-6 expression in THP-1 cells; format: cell-based, human; conditions: six hours; for IL-6 transcript expression: 10 μM compound, LPS 10 μg/mL; for IL-6 secretion / expression: 1 μM compound, LPS 10 mcg/mL
# Procedure, shortened: (§1)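 THP-1 cells kept at 3×105 to 8×10^5 cells/mL in RPMI1640 with 10% FBS. Cells were stimulated with LPS 10 μg/mL alongside DMSO or test compound at 10 μM, or at 1 μM in triplicate. After 6 h, cells were lysed and RNA was analysed by RT-qPCR with TATA box binding protein as housekeeping gene. Groups were compared by one-way ANOVA with Dunnett's post-hoc test.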
# [2] = system: ABCA1; test: ABCA1 expression in THP-1 cells; format: cell-based, human; conditions: six hours; for ABCA1 transcript expression: 10 μM compound, LPS 10 μg/mL; for ABCA1 levels: 1 μM compound, LPS 10 mcg/mL
# Procedure, shortened: as §1
# [3] = system: BMAL1 expression (Bmal-promoter luciferase) in U2OS cells; test: BMAL reporter gene assay in synchronized U2OS cells; format: cell-based, human; conditions: for BMAL1 Phase Delay: delay of peak of second cycle, 20 μM treated cells relative to DMSO treated cells; for inhibition at 20 µM: Homo sapiens, U2OS, 40 h, read-out: BMAL1 Supp.
# [4] = target: T1, REV-ERBα (Homo sapiens, UniProt P20393); test: REV-ERBα NCOR FRET assay; format: biochemical; conditions: purified REV-ERBα protein, in vitro
# T1 sequence (P20393 1-614): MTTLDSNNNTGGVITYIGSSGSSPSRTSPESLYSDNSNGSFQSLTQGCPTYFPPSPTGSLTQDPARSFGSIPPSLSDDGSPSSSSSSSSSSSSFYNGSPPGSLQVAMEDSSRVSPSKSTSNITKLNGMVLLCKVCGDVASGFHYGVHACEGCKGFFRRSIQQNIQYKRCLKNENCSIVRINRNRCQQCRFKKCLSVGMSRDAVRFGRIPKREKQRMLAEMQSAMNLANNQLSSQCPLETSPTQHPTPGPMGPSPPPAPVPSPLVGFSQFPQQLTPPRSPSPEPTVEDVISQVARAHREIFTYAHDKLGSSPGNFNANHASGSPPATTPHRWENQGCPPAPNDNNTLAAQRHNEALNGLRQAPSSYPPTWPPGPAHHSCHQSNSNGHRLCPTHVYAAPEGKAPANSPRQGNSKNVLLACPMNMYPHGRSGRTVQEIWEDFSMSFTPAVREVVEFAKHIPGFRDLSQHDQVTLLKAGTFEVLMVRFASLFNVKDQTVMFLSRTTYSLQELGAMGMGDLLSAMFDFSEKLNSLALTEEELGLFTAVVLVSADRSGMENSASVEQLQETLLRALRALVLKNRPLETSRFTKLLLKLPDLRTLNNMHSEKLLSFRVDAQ
# [5] = target: T2, LXRα (Homo sapiens, UniProt Q13133); test: LXRα radio ligand displacement binding; conditions: for LXRα Fold Sel.: selectivity for REV-ERBα over LXRα
# T2 sequence (Q13133 1-447): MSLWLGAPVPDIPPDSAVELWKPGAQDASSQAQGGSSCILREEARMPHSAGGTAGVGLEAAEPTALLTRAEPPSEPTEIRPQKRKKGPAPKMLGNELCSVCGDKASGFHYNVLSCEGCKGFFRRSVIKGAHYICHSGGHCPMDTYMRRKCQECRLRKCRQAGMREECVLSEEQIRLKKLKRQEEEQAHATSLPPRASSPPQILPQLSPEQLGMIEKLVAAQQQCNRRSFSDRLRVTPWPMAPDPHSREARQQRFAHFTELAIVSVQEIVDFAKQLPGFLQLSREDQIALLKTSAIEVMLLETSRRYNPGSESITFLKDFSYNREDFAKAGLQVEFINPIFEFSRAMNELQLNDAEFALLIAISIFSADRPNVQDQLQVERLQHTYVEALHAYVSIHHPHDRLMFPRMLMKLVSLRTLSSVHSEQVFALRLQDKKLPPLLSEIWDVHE
# [6] = IV and oral DMPK cassette dose experiment; format: in vivo, C57Bl/6 mice; conditions: for AUC(0-t) / Vd / clearance / half-life / Cmax / Tmax / bioavailability: male, C57Bl/6, mouse, plasma, 1 mg/kg; for bioavailability: F
Compound,BMAL1 Phase Delay [3] [h],recruitment of NCOR peptide fragment to REV-ERBα (in words) [4],AUC(0-t) ([6]; iv) [ng·h/mL],Vd ([6]; iv) [L/kg],clearance ([6]; iv) [mL/min/kg],half-life ([6]; iv) [min],AUC(0-t) ([6]; po) [ng·h/mL],Cmax ([6]; po) [ng/mL],Tmax ([6]; po) [min],"bioavailability ([6]; po, 1 mg/Kg cassette, mice) [%]",IL-6 secretion / expression [1],ABCA1 levels [2],LXRα Fold Sel. [5],further results
"CC(C)(C)OC(=O)CN(Cc1ccc(Cl)cc1)Cc1ccc([N+](=O)[O-])s1 [Compound 1, reference compound]",0,induced recruitment of co-factor NCOR peptide fragment,–,–,–,–,–,–,–,–,–,–,–,IL-6 transcript expression [1]: significantly repressed IL-6; ABCA1 transcript expression [2]: increased ABCA1 transcript expression
"CCCCCNC(=O)N1CCC(CN(Cc2ccc(Cl)cc2)Cc2ccc([N+](=O)[O-])s2)C1 (stereo not drawn) [Compound 2, reference compound]",–,neither compounds 2 or 3 increased recruitment of the NCOR peptide fragment,–,–,–,–,–,–,–,–,–,–,–,IL-6 transcript expression [1]: significantly repressed IL-6; ABCA1 transcript expression [2]: increased ABCA1 transcript expression; IC50 [5]: 6.3 µM; inhibition at 20 µM [3]: 20%
"CCOC(=O)N1CCC(CN(Cc2ccc(Cl)cc2)Cc2ccc([N+](=O)[O-])s2)C1 (stereo not drawn) [Compound 3, reference compound]",–,neither compounds 2 or 3 increased recruitment of the NCOR peptide fragment,365,1.6,45,33,7.93,7.41,30,2.2,–,–,–,inhibition at 20 µM [3]: 14%
"Cc1cc(Cl)ccc1CN(Cc1ccc(Cl)cc1)Cc1ccc([N+](=O)[O-])s1 [Compound 4, N-(4-chloro-2-methylbenzyl)-N-(4-chlorobenzyl)-1-(5-nitrothiophen-2-yl)methanamine hydrochloride salt]",0,–,2540,0.3,6.67,99,594,180,120,–,significant reduction of IL-6 secretion,no measurable effect on ABCA1 levels,"1,259 fold","effect on BMAL oscillation curve ([3]; synchronized U2OS cells): suppression and shift of the BMAL oscillation curve in a dose-dependent manner; F ([6]; Oral, 1 mg/Kg cassette, mice): 23.4%; half-life [6]: 120 min"
"O=[N+]([O-])c1ccc(CN(Cc2ccc(Cl)cc2)Cc2ccccc2F)s1 [Compound 6, N-(4-Chlorobenzyl)-N-(2-fluorobenzyl)-1-(5-nitrothiophen-2-yl)methanamine hydrochloride salt]",0,–,–,–,–,–,–,–,–,–,–,–,–,–
"O=[N+]([O-])c1ccc(CN(Cc2ccc(F)cc2)Cc2cccnc2)s1 [Compound 10, N-(4-Fluorobenzyl)-1-(5-nitrothiophen-2-yl)-N-(pyridin-3-ylmethyl)methanamine hydrochloride salt]",0,–,354,1.5,46.7,44.4,8.39,8.98,15,2.4,significant reduction of IL-6 secretion,no measurable effect on ABCA1 levels,> 250 fold,–
"N#Cc1ccc(CN(Cc2ccc(Cl)cc2)Cc2cccnc2)s1 [Compound 16, 5-(((4-Chloro-benzyl)(pyridin-3-ylmethyl)amino)methyl)thiophene-2-carbonitrile hydrochloride salt]",0,–,361,1.8,46.7,76.2,10.2,9.14,15,3.5,significant reduction of IL-6 secretion,no measurable effect on ABCA1 levels,100 fold,–
"Clc1ccc(CN(Cc2cccnc2)Cc2nccs2)cc1 [Compound 20, N-(4-Chlorobenzyl)-1-(pyridin-3-yl)-N-(thiazol-2-ylmethyl)methanamine]",–,complete loss of activity,–,–,–,–,–,–,–,–,–,–,<1 fold,–
"Clc1ccc(CN(Cc2cccnc2)Cc2ncc[nH]2)cc1 [Compound 21, N-((1H-Imidazol-2-yl)methyl)-N-(4-chlorobenzyl)-1-(pyridin-3-yl)methanamine]",–,complete loss of activity,–,–,–,–,–,–,–,–,–,–,–,–
"N#Cc1ccc(CN(Cc2cccnc2)Cc2ccc(F)c(F)c2)s1 [Compound 23, 5-(((3,4-Difluorobenzyl)(pyridin-3-ylmethyl)amino)methyl)thiophene-2-carbonitrile]",–,–,375,1.4,43.3,44.4,9.39,9.94,15,3,significant reduction of IL-6 secretion,no measurable effect on ABCA1 levels,–,–
"N#Cc1ccc(CN(Cc2cccnc2)Cc2cc(F)ccc2F)s1 [Compound 25, 5-(((2,5-Difluorobenzyl)(pyridin-3-ylmethyl)amino)methyl)thiophene-2-carbonitrile]",0,–,–,–,–,–,–,–,–,–,–,–,–,–
"N#Cc1ccc(CN(Cc2cccnc2)Cc2ccccc2F)s1 [Compound 26, 5-(((2-Fluorobenzyl)(pyridin-3-ylmethyl)amino)methyl)thiophene-2-carbonitrile]",0,–,–,–,–,–,–,–,–,–,–,–,<1 fold,–
"C=CC1=C(C)c2cc3[n-]c(cc4[n-]c(cc5nc(cc1n2)C(C)=C5C=C)c(C)c4CCC(=O)O)c(CCC(=O)O)c3C.[Fe+2] [heme, reference compound]",–,–,–,–,–,–,–,–,–,–,–,–,–,"BMAL-luciferase suppression ([3]; in-house U2OS reporter assay, single endpoint comparison): > 50%"
